In the library only some 1.2% were active in any assay of this set; here they are far more common.
GC-B act = GC-B (human) receptor activation; HEK293-GC-B cells, CNP EC30, cGMP TR-FRET; 0% at EC30 CNP, 100% saturating CNP; P20594; activation, % at 10 µM; 370,000 tested, 0.11% active;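 active = activation at 10 µM reaching about 35% in either raw or pattern-adjusted values, limit read from the data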
CTSL1 counter = counter-screen for PFM18AAP inhibitors: inhibitors of F. hepatica cathepsin L1 | recombinant F. hepatica cathepsin L1, Z-Leu-Arg-MCA fluorescence | inhibition, % at 5.96 µM | 300,000 tested, 0.49% active | AID 1906;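 active = inhibition above the mean of all tested compounds plus 3 SD, set per screening campaign, cut at about 17% in these data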;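 also: 0% = plate median of test compound wells and 100% = 1 µM Z-Phe-Ala-diazomethylketone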
GC-A act = GC-A (human) enzyme activation. P16066. HEK293 GC-A cells, cGMP TR-FRET, EC30 ANP; 0% at EC30 ANP, 100% saturating ANP. activation, % at 10 µM. 370,000 tested, 0.14% active. AID 1671463; in the data active = activation above about 40%
ASAP1 inh = ASAP1 ArfGAP inhibition; ASAP1-stimulated ARF1 GTP hydrolysis, GDP FP detection; inhibition, % at 16.5 µM; 360,000 tested, 0.19% active; AID 624377; in the data active = inhibition above about 25%;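 also: 0% = vehicle with enzyme and substrate and 100% = no enzyme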
ARFGAP1 inh = inhibitors of rat ARFGAP1. Q62848. Arfgap1-stimulated ARF1 GTP hydrolysis, GDP FP detection. 360,000 tested, 0.26% active. inhibition, % at 16.5 µM. AID 651572;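 active = inhibition above a per-plate limit, mean inhibition of low control wells plus 3 SD, cut at about 25% in these data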;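 also: 0% = DMSO wells with enzyme and 100% = wells lacking Arfgap1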
Target sequence (Q62848 1-136 limits assumed): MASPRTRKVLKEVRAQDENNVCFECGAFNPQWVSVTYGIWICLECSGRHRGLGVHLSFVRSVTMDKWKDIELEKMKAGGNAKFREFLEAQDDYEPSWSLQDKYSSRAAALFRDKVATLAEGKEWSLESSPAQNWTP
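Replicates: Single well per compound | Assay system: Truncated rat Arfgap1 GAP domain | Control set: No-Arfgap1 wells (100%) versus DMSO full-reaction wells (0%) | Times: Enzyme reaction 120 min at 25 °C after 20 min preincubation | Reagent: Human ARF1(Δ1-17)-GTP substrate | Measured by: Tracer-displacement fluorescence polarization with EDTA stop, 620/688 nm | Measure: Percent inhibition of Arfgap1-stimulated GTP hydrolysis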
HCV core dimer = HCV core protein dimerization inhibition; TR-FRET GST/Flag-core106 dimerization, 1536-well; inhibition, % at 5 µM; 300,000 tested, 0.33% active; AID 1899;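 active = inhibition above the mean of all tested compounds plus 3 SD, set per screening campaign, cut at about 45% in these data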
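Test system: GST/Flag-tagged HCV core106 proteins; Medium: KF-containing HEPES buffer, pH 7.45, DTT, CHAPS, BSA; Times: compound-protein-antibody incubation 4 h at 22.5 °C; Detection: TR-FRET 671 and 617 nm emission; Benchmarks: wells lacking GST-core106 and wells with excess unlabelled core106.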
ARFGAP1 inh conf = rat ARFGAP1 inhibition, confirmed. shares compounds with ARFGAP1 inh. ARFGAP1-stimulated ARF1 GTP hydrolysis, GDP tracer FP. inhibition, % at 16.5 µM. 890 tested, 30% active;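 active = average inhibition over triplicates above the hit cutoff set in the earlier primary screen, cut at about 25% in these data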;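 also: 0% = Arfgap1 plus ARF1-GTP with DMSO and 100% = wells lacking Arfgap1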
Target sequence (Q62848 whole entry, looked up): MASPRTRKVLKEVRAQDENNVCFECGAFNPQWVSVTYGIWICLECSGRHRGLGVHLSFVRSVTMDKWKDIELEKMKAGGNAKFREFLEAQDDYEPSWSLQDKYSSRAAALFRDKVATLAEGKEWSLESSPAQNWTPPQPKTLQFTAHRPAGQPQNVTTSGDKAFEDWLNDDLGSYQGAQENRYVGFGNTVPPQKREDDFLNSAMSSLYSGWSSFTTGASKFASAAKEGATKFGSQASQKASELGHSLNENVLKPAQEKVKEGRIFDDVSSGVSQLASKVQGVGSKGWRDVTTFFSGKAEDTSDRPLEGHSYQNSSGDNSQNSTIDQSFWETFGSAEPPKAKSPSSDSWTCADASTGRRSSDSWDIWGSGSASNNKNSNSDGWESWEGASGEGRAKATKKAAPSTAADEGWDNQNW
* hit, by the source's call; . = no result given; + = active, no number.

SMILES	GC-B act	CTSL1 counter	GC-A act	ASAP1 inh	ARFGAP1 inh	HCV core dimer	ARFGAP1 inh conf
COc1ccc(-c2cc(NC=O)c3ncc(-c4ccc(C(C)=O)cc4)n3c2)cn1	11	.	12	21	29*	.	34*
COc1ccc(N2CCN(C(=S)NCCc3ccccc3)CC2)cc1	4	-3	2	0	-7	-4	.
O=C(NNC(=S)NC1CCCCC1)c1sc2ccccc2c1Cl	0	1	2	17	25*	11	60*
CON(C)S(=O)(=O)c1cccc(C(=O)NC2CCSc3ccccc32)c1 (stereo not given)	1	2	-1	4	-12	15	.
COc1ccc(NC(=O)c2ccc3c(c2)C(=O)N(Cc2ccncc2)C3=O)cc1S(N)(=O)=O	-5	.	2	-1	35*	.	13
Cc1ccc2cc(C)c3nnc(SCC(=O)Nc4nc5c(s4)CCCC5)n3c2c1C	1	-2	-6	-11	27*	1	-7
CC(NC(=O)c1cc2ccc(C(F)(F)F)cc2nc1N)c1cccc2ccccc12 (stereo not given)	-6	.	-17	.	.	.	.
CCOC(=O)Cc1nc(-c2cccc(C(F)(F)F)c2)no1	-2	0	4	2	27*	-2	5
COc1cc2cc3c(N)c(C(=O)NCc4ccco4)sc3nc2cc1OC	.	3	.	.	.	-36	.
C=CCOc1cccc(C(=O)/C=C2/C(=O)Nc3ccccc32)c1	-1	-3	3	5	12	13	.
Nc1ccc2cc3[nH]c4cc(N)ccc4c3nc2c1	-4	.	0	11	46*	.	73*
C/C(=N\NC(=S)NCc1ccccc1)c1cccs1	1	4	1	-17	30*	0	1
Fc1ccc2nc(Nc3ccccc3)sc2c1	-6	-1	10	3	16	-4	.
COc1cccc(OC)c1C(=O)Nc1ccc(S(=O)(=O)Nc2ncccn2)cc1	5	-3	5	6	28*	-5	9
Cc1cc(Cl)ccc1OCC(=O)Nc1cccc(S(=O)(=O)NC2=NCCCCC2)c1	5	4	1	10	7	3	.
C=CCNC1=C(Cl)C(=O)c2ccccc2C1=O	3	13	1	-8	6	-25	.
COc1[nH]c2ccc(F)cc2c1C(=O)OCC1CCN(CCNS(C)(=O)=O)CC1	1	2	0	-12	28*	8	2
CC(C)(C)C(c1nc2ccccc2[nH]1)n1c(-c2ccco2)nc2ccccc21 (stereo not given)	-15	.	-20	0	0	.	.
NC(=O)c1nn2c(C(F)(F)F)cc(-c3ccccc3)nc2c1Br	15	1	15	-2	6	3	.
CNc1nc(-c2c[nH]c3ccccc23)cs1	-2	1	-2	10	31*	-19	1
c1ccc2c(c1)COc1c3ncccc3nn1-2	5	.	0	2	+	.	-2
COc1ccc(N2C(=O)C(Cl)=C(Nc3ccccc3OC)C2=O)cc1	-2	1	0	2	0	4	.
CN(C)S(=O)(=O)c1ccc(C(=O)Nc2ccccc2C(=O)NCCCN2CCOCC2)cc1	1	.	-8	-2	-6	.	.
CCCc1nc2c(sc3nc4c(cc32)COC(C)(C)C4)c(=O)n1CCN(C)C	-2	-1	9	-6	2	-3	.
Cc1cc(N(CN2CCCC2=O)C(=O)c2ccc(F)cc2)no1	4	-20	-2	8	4	1	.
SMILES	GC-B act	CTSL1 counter	GC-A act	ASAP1 inh	ARFGAP1 inh	HCV core dimer	ARFGAP1 inh conf
N#C/C(=C\c1ccc(Oc2ccc(C(F)(F)F)cc2[N+](=O)[O-])cc1)c1nc2ccccc2[nH]1	3	-3	4	15	25*	40	10
Cc1nn(C)c(Cl)c1/C=N/OC(=O)c1ccccc1	0	-3	6	-6	32*	0	-4
C=CCn1c(=NC(=O)c2cccs2)sc2cccc(OC)c21	-8	3	-13	-1	31*	13	0
COc1cccc(/C=N/NC(=O)c2ccccc2)c1OS(=O)(=O)c1ccccc1	3	6	-2	16	2	2	.
Cc1ccc(OCC(O)CN2C(=O)NC(C)(C)C2=O)cc1 (stereo not given)	2	-3	-2	0	35*	-1	-1
CCN1CCN(Cc2ccc(NC(=O)c3cc(NC(=O)C(=O)c4c[nH]c5ccccc45)cc(OC)c3)cc2C(F)(F)F)CC1	-2	-1	-2	20	46*	-5	36*
CC(C)(C)c1ccc(-c2cnco2)cc1	3	0	-1	14	-7	-6	.
Cc1ccccc1C(=O)N1CCN(c2ncccn2)CC1	0	-1	1	-9	70*	5	2
CC1(c2nnc(Cc3ccccc3)o2)CC(c2ccncc2)=NO1 (stereo not given)	1	-1	3	1	43*	3	2
O=C(CSc1nnc(COc2ccc(Cl)cc2)o1)NC1CC2CCC1C2 (stereo not given)	5	10	15	0	30*	8	3
CCOc1ccc(/C=N/NC(=O)C2CC2)cc1OC	9	-1	6	5	-10	4	.
COc1cc2cc(C(=O)NC(C)c3cccc4ccccc34)c(N)nc2cc1OC (stereo not given)	-5	.	-4	19	25*	.	7
O=C(Nc1ccc(F)c(Cl)c1)c1ccc2sc([C@H]3C[C@H](O)[C@@H](CO)O3)nc2c1	1	.	9	13	25*	.	5
O=C(Nc1ccc(-n2nncc2-c2ccco2)cc1)c1cccc(F)c1	-3	-2	1	1	2	6	.
Clc1ccc2c(N/N=C/c3ccccc3Br)ccnc2c1	-5	0	-2	1	27*	0	26*
CCOC(=O)c1cc2c(=Cc3ccc(N(C)C)cc3)c3ccccc3n2[n+]1C	-19	.	-16	21	29*	.	-6
CC(C)NC(=O)c1ccc2c(c1)N(CC(=O)N1CCCC1)C(=O)C(C)(C)O2	1	6	-1	-9	-4	0	.
Cc1ccc2nc(N3C(=O)C(O)=C(C(=O)c4ccc(C)o4)C3c3cccc(O)c3)sc2c1 (stereo not given)	-1	1	5	19	34*	11	52*
CC1=NN(c2ccccc2)C(=O)C1=Cc1ccccc1	-2	.	15	-2	-12	.	.
O=C(c1ccc(Cl)c(S(=O)(=O)N2CCCCC2)c1)N1CCCCC1	0	-4	2	-13	-13	8	.
Cc1c(C=O)c(Cl)n(C)c(=O)c1C#N	8	67*	1	20	28*	-1	5

Bioassay records deposited in PubChem BioAssay by several laboratories.
